The target of assay [1] is T1, Vasopressin V1a receptor (Homo sapiens, UniProt P37288). The assay can be described thus: Displacement of [3H]-(Arg8)-vasopressin from human vasopressin V1a receptor transfected in CHO cell membranes. The gist of the method: (§1)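 Competition binding of [3H](Arg8)-vasopressin to human V1a or V2 receptors. Ki is reported as the mean of duplicate measurements. Where no Ki was given, percent inhibition of radioligand binding was read at 10 μM test compound.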
Target sequence in this assay (P37288 whole entry): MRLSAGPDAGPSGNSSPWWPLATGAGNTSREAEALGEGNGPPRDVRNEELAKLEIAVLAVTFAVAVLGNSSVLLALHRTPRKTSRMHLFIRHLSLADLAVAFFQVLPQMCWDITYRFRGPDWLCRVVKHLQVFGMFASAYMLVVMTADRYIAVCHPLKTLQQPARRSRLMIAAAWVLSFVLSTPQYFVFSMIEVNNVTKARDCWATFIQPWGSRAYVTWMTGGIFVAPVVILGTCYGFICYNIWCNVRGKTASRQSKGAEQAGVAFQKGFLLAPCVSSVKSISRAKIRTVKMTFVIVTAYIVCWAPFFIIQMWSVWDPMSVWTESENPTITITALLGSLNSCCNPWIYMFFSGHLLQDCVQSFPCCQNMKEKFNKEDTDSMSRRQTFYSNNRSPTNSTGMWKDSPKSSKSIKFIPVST

Assay [2] has as its target T2, Vasopressin V2 receptor (Homo sapiens, UniProt P30518). Nature of the assay: Displacement of [3H]-(Arg8)-vasopressin from human vasopressin V2 receptor transfected in CHO cell membranes. A digest of the protocol:
as §1
(In general: In a radioligand displacement assay an active substance lowers the binding of a labelled ligand.)

Assay [3] concerns the target T2, Vasopressin V2 receptor. Nature of the assay: Displacement of [3H]-(Arg8)-vasopressin from human vasopressin V2 receptor transfected in CHO cell membranes at 10 uM relative to control. The gist of the method:
as §1

The target of assay [4] is T1, Vasopressin V1a receptor. The assay can be described thus: Displacement of [3H]-(Arg8)-vasopressin from human vasopressin V1a receptor transfected in CHO cell membranes at 10 uM relative to control. A digest of the protocol:
as §1
Target sequence in this assay (P37288 whole entry, looked up): as the sequence (P37288 whole entry) above

Each structure is given as a SMILES string. pKi: −log10 of the molar value. “And” between values parts separate entries of the source, which are not always exact repeats. Equal entries are not always repeated.

These results are taken from ChEMBL document CHEMBL3414468, “N-benzoyl-1,5-benzothiazepine and its S-oxide as vasopressin receptor ligands: insight into the active stereochemistry around the seven-membered ring” (J Med Chem, 2015).

A word on the pKi: it is the negative decadic logarithm of the Ki, by convention in mol/L. A word on the inhibition: it is the percentage by which the read-out fell short of the control.

T2 sequence (P30518 whole entry): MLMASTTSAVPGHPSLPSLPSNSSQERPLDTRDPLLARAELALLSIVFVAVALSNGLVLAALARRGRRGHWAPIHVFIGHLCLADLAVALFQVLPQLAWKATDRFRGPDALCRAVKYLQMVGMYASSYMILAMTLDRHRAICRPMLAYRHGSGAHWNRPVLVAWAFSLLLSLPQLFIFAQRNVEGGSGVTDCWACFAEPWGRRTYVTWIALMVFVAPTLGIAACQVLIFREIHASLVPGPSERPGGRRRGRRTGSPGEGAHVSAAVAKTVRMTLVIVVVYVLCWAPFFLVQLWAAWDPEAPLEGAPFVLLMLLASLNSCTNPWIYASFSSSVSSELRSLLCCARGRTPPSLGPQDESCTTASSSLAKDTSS

On to `Cc1ccccc1C(=O)Nc1ccc(C(=O)N2CCCSc3ccccc32)cc1`, for which the pKi at Vasopressin V1a receptor [1] was 7.17; at Vasopressin V2 receptor [2] it was 7.68.
For `Cc1ccccc1C(=O)Nc1ccc(C(=O)N2CCCSc3cccc(C)c32)cc1`, the pKi at Vasopressin V1a receptor [1] is 7.43 and 7.72 and 6.83; on Vasopressin V2 receptor [2], 6.44 and 6.74 and 5.74.
Consider `Cc1ccccc1C(=O)Nc1ccc(C(=O)N2CCCSc3c(C)cccc32)cc1`, for which the pKi on Vasopressin V1a receptor [1] was 7.32; on Vasopressin V2 receptor [2] it was 6.06.
In the case of `Cc1ccccc1C(=O)Nc1ccc(C(=O)N2CCCN(C)c3cccc(C)c32)cc1`, the pKi is 8.23 and 8.36 and 7.89 on Vasopressin V1a receptor [1]; 6.89 and 7.01 and 6.51 at Vasopressin V2 receptor [2].
Regarding `Cc1ccccc1C(=O)Nc1ccc(C(=O)N2CCC[S+]([O-])c3ccccc32)cc1` (racemic), the pKi at Vasopressin V1a receptor [1] is 6.04; at Vasopressin V2 receptor [2], 6.06.
In turn, `Cc1ccccc1C(=O)Nc1ccc(C(=O)N2CCC[S+]([O-])c3c(C)cccc32)cc1` (racemic) gave a negative logarithm of the Ki (pKi) at Vasopressin V1a receptor [1] of 6.06. This compound also yielded an inhibition at Vasopressin V2 receptor [3] of 34%.
With `Cc1ccccc1C(=O)Nc1ccc(C(=O)N2CCC[S@@+]([O-])c3cccc(C)c32)cc1` (racemic), the inhibition was determined as 55% at Vasopressin V1a receptor [4] and 22% on Vasopressin V2 receptor [3].
The compound `Cc1ccccc1C(=O)Nc1ccc(C(=O)N2CCC[S@@+]([O-])c3ccccc32)cc1` (stereo in doubt; (+)) [listing 1 of 2 here] gave a negative logarithm of the Ki (pKi) on Vasopressin V2 receptor [2] of 5.91.
Consider `Cc1ccccc1C(=O)Nc1ccc(C(=O)N2CCC[S@@+]([O-])c3c(C)cccc32)cc1` (stereo in doubt; (+)) [listing 1 of 2 here], for which, at Vasopressin V1a receptor [1], the pKi was 6.18.
`Cc1ccccc1C(=O)Nc1ccc(C(=O)N2CCC[S@@+]([O-])c3c(C)cccc32)cc1` (stereo in doubt; (+)) [listing 2 of 2 here] returned an inhibition on Vasopressin V2 receptor [3] of 48%.
On Vasopressin V1a receptor [4], `Cc1ccccc1C(=O)Nc1ccc(C(=O)N2CCC[S@@+]([O-])c3ccccc32)cc1` (stereo in doubt; (+)) [listing 2 of 2 here] gave an inhibition of 57%.
As to `Cc1ccccc1C(=O)Nc1ccc(C(=O)N2CCC[S@@+]([O-])c3ccccc32)cc1` (stereo in doubt; (-)), the pKi at Vasopressin V1a receptor [1] is 6.26; at Vasopressin V2 receptor [2], 6.09.
Regarding `Cc1ccccc1C(=O)Nc1ccc(C(=O)N2CCC[S@@+]([O-])c3c(C)cccc32)cc1` (stereo in doubt; (-)), the figures for the inhibition on Vasopressin V1a receptor [4] and on Vasopressin V2 receptor [3] were 53% and 0%, respectively.
